Only some compounds are listed: those with a hit (about 2.8% of all), similar ones and a draw of the others.
SIRT5 block: sirtuin-5 (human) deacylase inhibition; Purified SirT5, succinyl-peptide AMC, trypsin-coupled fluorescence; inhibition, % at 15 µM; AID 652115; Q9NXA8; actives 1.1% (n = 330,000); in the data active means inhibition above about 15%; inconclusive means no clear call, values can overlap the other calls
Target sequence (Q9NXA8 whole entry, looked up): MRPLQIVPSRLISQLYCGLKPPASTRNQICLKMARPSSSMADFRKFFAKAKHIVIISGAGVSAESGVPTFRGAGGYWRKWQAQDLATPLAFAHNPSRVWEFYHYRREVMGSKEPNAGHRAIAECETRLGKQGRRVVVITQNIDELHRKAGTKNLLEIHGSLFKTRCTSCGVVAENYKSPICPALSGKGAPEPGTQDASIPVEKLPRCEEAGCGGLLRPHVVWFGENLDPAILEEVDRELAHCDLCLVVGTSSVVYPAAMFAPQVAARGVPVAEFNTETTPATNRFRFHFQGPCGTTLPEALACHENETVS
DENV2 CPE: protects cells from dengue virus 2 cytopathic effect; AID 651640; CPE inhibition, % at 9.99 µM; DENV2-infected cells, cytopathic effect rescue, plate reader; actives 1.7% (n = 350,000); in the data active means CPE inhibition above about 20%, passing the limit was not always enough; inconclusive means no clear call, values can overlap the other calls; tested in BHK-21 cells;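 further: 0% = median of neutral control wells and 100% = median of positive control wells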
E-sel inducer: induces E-selectin expression in human endothelial cells; P16581; HUVEC E-selectin immunofluorescence imaging; normalized: neutral wells 0, TNF-alpha wells 100; activation, % at 7.58 µM; actives 0.37% (n = 260,000); AID 686992;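 active means mean E-selectin-positive cell signal at least 10% of the positive control, reached in at least 60% of replicates, without over 20% cell loss; inconclusive means no rule given, readout overlaps actives, possibly toxicity-flagged; inactive means the rest, including those meeting only one limit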
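Assay system: HUVEC primary endothelial cells. Input: 3,000 HUVEC seeded per well. Doses: one compound dose added by pin transfer. Read-out basis: % PE-positive cells. Benchmarks: TNF-alpha high, DMSO low. Detection: immunofluorescence imaging. Buffer or medium: EGM-2, gelatin.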
* marks the source's active call; other numbers are inactive results; ? = inconclusive; . = not tested or not shown; ! = not confirmed by another sample.

SMILES	SIRT5 block	DENV2 CPE	E-sel inducer
CCCNC(=O)N(C)C[C@H]1Oc2cc(-c3cccnc3)ccc2S(=O)(=O)N([C@@H](C)CO)C[C@H]1C	0.4	-5.3	0.0
CCN(CC)S(=O)(=O)c1ccc(N2CCOCC2)c(NC(=O)c2ccc3c(c2)OCCO3)c1	2.2	-2.7	1.6
N#Cc1ccc(-c2ccc3c(c2)[C@H]2[C@H](CCN2Cc2ccc4c(c2)OCO4)[C@H](CO)N3)cc1	-25.0	?	-0.8
COc1ccc(NC(=O)N(C)C[C@@H]2OCCCC[C@@H](C)Oc3ccc(NS(=O)(=O)c4ccc(Cl)cc4)cc3C(=O)N([C@@H](C)CO)C[C@H]2C)cc1	1.3	7.5	-0.2
COc1ccc(C)cc1NC(=O)c1cccc(C(=O)Nc2cc(C)ccc2OC)c1	15.8*	-1.5	0.3
COc1ccc(-c2cc3ccccc3[nH]2)cc1	-2.8	2.1	.
CCC(=O)Nc1ccc2c(c1)C(=O)N(C)C[C@H](OC)[C@@H](C)CN(C(=O)c1cnccn1)[C@H](C)CO2	-3.0	-2.1	-0.1
COC(=O)[C@@]12CCCCN1[C@H](c1ccc(SC3CCCCC3)cc1)[C@H]1C(=O)N(C)C(=O)[C@H]12	-6.9	-1.1	-0.1
COc1ccc(CCN2CC(C(=O)NCCc3ncccc3C)CCC2=O)cc1 (stereo not drawn)	1.8	33.9*	0.2
C/C=C/c1ccc2c(c1)O[C@@H](CN(C)C(=O)Nc1cc(F)ccc1F)[C@H](C)CN([C@H](C)CO)S2(=O)=O	3.6	16.0	-0.2
O=C(/C(=C/O)N=Nc1ccccc1)c1ccc(Cl)cc1	-5.1	13.7	1.6
CCC(=O)Nc1ccc2c(c1)C(=O)N(C)[C@@H]1CC[C@H](CC(=O)NC3CCCC3)O[C@H]1CO2	0.5	43.5*	0.0
C[C@H](NC(=O)C[C@H]1CC[C@H]2[C@@H](COC[C@@H](O)CN2C(=O)Nc2ccccc2)O1)c1ccccc1	1.7	-14.4	0.2
O=C(C[C@@H]1C=C[C@@H](NC(=O)C2CCC2)[C@@H](CO)O1)NCc1ccncc1	4.0	-0.3	-0.3
CN(C)C(=O)c1cccc(-c2ccc(C3[C@H]4CNC[C@@H]3N4Cc3cc(F)ccc3F)cc2)c1 (stereo partly drawn)	1.1	81.5*!	0.3
O=C(c1ccccc1)N1CC[C@@H]2[C@@H](CO)Nc3ccc(C#Cc4cccnc4)cc3[C@@H]21	7.5	?	0.6
C[C@H](CO)N1C[C@H](C)[C@H](CN(C)Cc2ccccc2)OCCCC[C@H](C)Oc2ccc(NS(=O)(=O)c3cccs3)cc2C1=O	-0.6	-3.0	.
C[C@H]1CN([C@@H](C)CO)C(=O)c2cc(C3=CCCCC3)cnc2O[C@@H]1CN(C)C(=O)Nc1ccccc1	-0.8	7.9	-0.1
COc1ccc2nc3n(c(=O)c2c1)-c1ccccc1C(=O)NC3Cc1ccccc1 (stereo not drawn)	.	89.3*	-0.2
COC(=O)NNC(=O)C12CC3CC(CC(C3)C1)C2	-4.5	?	0.1
CCn1c(/C=C/c2ccc(O)cc2)nc2ccccc2c1=O	-2.5	2.3	0.0
COc1ccc(S(=O)(=O)Nc2ccc3c(c2)CC(=O)N([C@@H](C)CO)C[C@@H](C)[C@H](CN(C)S(=O)(=O)c2ccc(Cl)cc2)O3)cc1	11.9	-9.5	0.0
C[C@@H]1CCCCO[C@H](CN(C)C(=O)Nc2ccc3c(c2)OCO3)[C@H](C)CN([C@H](C)CO)C(=O)c2cc(NC(=O)CCCN(C)C)ccc2O1	1.8	-3.8	0.1
C/C=C/c1cnc2c(c1)C(=O)N([C@@H](C)CO)C[C@H](C)[C@@H](CN(C)C(=O)Nc1ccc(C(F)(F)F)cc1)O2	-0.5	-6.4	0.3
C[C@H](CO)N1C[C@H](C)[C@H](CN(C)Cc2ccc(-c3ccccc3)cc2)Oc2ccc(NC(=O)Nc3ccc4c(c3)OCO4)cc2C1=O	0.4	24.3*	2.6
SMILES	SIRT5 block	DENV2 CPE	E-sel inducer
O=C(Nc1cc(F)ccc1F)N1CC(=O)N2[C@H](C1)[C@H](c1ccc(C#CC3CCCCC3)cc1)[C@@H]2CO	18.5*	-12.9	-0.3
COc1ccc(CN(C)C[C@H]2OCCCC[C@H](C)Oc3ccc(NS(=O)(=O)c4cccs4)cc3C(=O)N([C@H](C)CO)C[C@H]2C)cc1	7.0	52.3*	0.0
CC(Oc1ccccc1Cl)C(=O)N1CCOCC1 (stereo not drawn)	0.2	107.2*	0.7
COc1ccc(NC(=O)N(C)C[C@@H]2OCCCC[C@H](C)Oc3ccc(NS(=O)(=O)c4ccc(OC)cc4)cc3C(=O)N([C@H](C)CO)C[C@H]2C)cc1	.	-4.6	-0.3
CCOC(=O)C1(C)CCN1C(=O)c1ccc(Cl)cc1Cl (stereo not drawn)	0.9	-4.1	-0.1
C[C@@H]1CN([C@H](C)CO)S(=O)(=O)c2ccc(Br)cc2O[C@@H]1CN(C)Cc1cccnc1	-2.3	-2.5	-0.3
Cc1cccc(C)c1-n1nnnc1C1(C)CCC(=O)N1Cc1cccs1 (stereo not drawn)	-6.1	56.9*	-3.4
COc1ccc(CNC(=O)C[C@@H]2C=C[C@@H](NS(=O)(=O)c3cccc(OC)c3)[C@H](CO)O2)cc1	3.0	-1.6	-0.4
O=C(O)c1ccc(NC2=C/C(=N/S(=O)(=O)c3cccs3)c3ccccc3C2=O)cc1	19.6*	?	-0.1
Cc1ccc(S(=O)(=O)Nc2ccc3c(c2)CC(=O)N([C@H](C)CO)C[C@@H](C)[C@@H](CN(C)Cc2ccc(C(=O)Nc4ccccc4N)cc2)O3)cc1	0.5	-2.1	-0.1
COc1ccccc1-c1cnc2c(c1)C(=O)N([C@H](C)CO)C[C@@H](C)[C@H](CN(C)Cc1cccnc1)O2	-1.4	26.5*	0.4
O=C(C[C@H]1C[C@H]2c3cc(NC(=O)NC4CCCC4)ccc3O[C@H]2[C@H](CO)O1)NCc1ccc(-c2ccccc2)cc1	-2.3	-1.1	-0.1
C[C@H]1CN([C@@H](C)CO)C(=O)Cc2cc(NS(=O)(=O)c3ccc(Cl)cc3)ccc2O[C@@H]1CN(C)Cc1ccc2c(c1)OCO2	6.0	23.4*	-0.3
C[C@H]1CCCCO[C@@H](CN(C)C(=O)Nc2ccc(C(F)(F)F)cc2)[C@@H](C)CN([C@@H](C)CO)C(=O)c2cc(NC(=O)Nc3ccc(C(F)(F)F)cc3)ccc2O1	.	18.2	0.2
Cc1cc(NC(=O)COC(=O)Cn2[nH]c(=O)c3ccccc3c2=O)c([N+](=O)[O-])cc1C	.	52.1*	0.0
C[C@@H]1CCCCO[C@@H](CN(C)Cc2ccc(C(F)(F)F)cc2)[C@@H](C)CN([C@H](C)CO)C(=O)c2cc(NC(=O)CCC(F)(F)F)ccc2O1	0.1	-6.8	0.1
CC(C)C#Cc1cnc2c(c1)C(=O)N([C@H](C)CO)C[C@@H](C)[C@H](CN(C)C(=O)Nc1cc(F)ccc1F)O2	-1.2	-2.8	0.0
CNC[C@H]1OCCCC[C@H](C)Oc2ccc(NC(=O)c3ccncc3)cc2C(=O)N([C@H](C)CO)C[C@@H]1C	4.3	1.2	-0.3

Screening results from PubChem BioAssay.
